pIC50, pKi: −log10 of the molar value. The source made the active and inactive calls. The rule behind the calls is not given here.
Experiments:
DNA ligase 1 [1] = target: T1, DNA ligase 1 (Homo sapiens, UniProt P18858); assay: Inhibition of human recombinant DNA ligase 1 at 100 uM by fluorescence energy transfer-based DNA joining assay relative to control
Method in brief: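 Fluorescence energy transfer joining of a nicked DNA substrate (10 pmol) by purified recombinant hLigI (0.25 pmol), run in duplicate with or without 100 µM candidate inhibitor.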

[2] = Partition coefficient, log P of the compound; format: physicochemical; conditions: octanol/water
DNA ligase 1 [3] = target: T1, DNA ligase 1; assay: Inhibition of human recombinant DNA ligase 1 in presence of 0.1% Triton X-100 by fluorescence energy transfer-based DNA joining assay relative to control
DNA ligase 1 [4] = target: T1, DNA ligase 1; assay: Inhibition of human recombinant DNA ligase 1 by radioactive gel-based ligation assay
Method in brief: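 A 25-mer and a 5′-[32P]-labeled 18-mer were annealed to a complementary 44-mer to give a centrally nicked duplex. Labeled substrate (0.5 pmol) and hLigI (0.02 pmol) in ligation buffer were incubated with varying inhibitor concentrations for 30 min at 25 °C. Products were resolved on gels, and IC50 was derived from the concentration-dependence.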

[5] = Growth inhibition of human MCF10A cells at 50 uM by MTT assay relative to control; format: cell-based; conditions: MCF-10A
HCT-116 = assay: Growth inhibition of human HCT116 cells at 50 uM by MTT assay relative to control; format: functional, cell-based
DNA ligase 1 [6] = target: T1, DNA ligase 1; assay: Inhibition of human recombinant DNA ligase 1 using nicked DNA substrate by kinetic assay
Method in brief: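 Initial ligation rates were measured with hLigI (0.05 pmol) and fluorescent nicked DNA substrate (0.5–100 pmol) at various inhibitor concentrations. Ki came from Lineweaver–Burk double-reciprocal plots and curve fitting.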

DNA = assay: Inhibition of ethidium bromide binding to DNA at 100 uM

T1 sequence (P18858 whole entry): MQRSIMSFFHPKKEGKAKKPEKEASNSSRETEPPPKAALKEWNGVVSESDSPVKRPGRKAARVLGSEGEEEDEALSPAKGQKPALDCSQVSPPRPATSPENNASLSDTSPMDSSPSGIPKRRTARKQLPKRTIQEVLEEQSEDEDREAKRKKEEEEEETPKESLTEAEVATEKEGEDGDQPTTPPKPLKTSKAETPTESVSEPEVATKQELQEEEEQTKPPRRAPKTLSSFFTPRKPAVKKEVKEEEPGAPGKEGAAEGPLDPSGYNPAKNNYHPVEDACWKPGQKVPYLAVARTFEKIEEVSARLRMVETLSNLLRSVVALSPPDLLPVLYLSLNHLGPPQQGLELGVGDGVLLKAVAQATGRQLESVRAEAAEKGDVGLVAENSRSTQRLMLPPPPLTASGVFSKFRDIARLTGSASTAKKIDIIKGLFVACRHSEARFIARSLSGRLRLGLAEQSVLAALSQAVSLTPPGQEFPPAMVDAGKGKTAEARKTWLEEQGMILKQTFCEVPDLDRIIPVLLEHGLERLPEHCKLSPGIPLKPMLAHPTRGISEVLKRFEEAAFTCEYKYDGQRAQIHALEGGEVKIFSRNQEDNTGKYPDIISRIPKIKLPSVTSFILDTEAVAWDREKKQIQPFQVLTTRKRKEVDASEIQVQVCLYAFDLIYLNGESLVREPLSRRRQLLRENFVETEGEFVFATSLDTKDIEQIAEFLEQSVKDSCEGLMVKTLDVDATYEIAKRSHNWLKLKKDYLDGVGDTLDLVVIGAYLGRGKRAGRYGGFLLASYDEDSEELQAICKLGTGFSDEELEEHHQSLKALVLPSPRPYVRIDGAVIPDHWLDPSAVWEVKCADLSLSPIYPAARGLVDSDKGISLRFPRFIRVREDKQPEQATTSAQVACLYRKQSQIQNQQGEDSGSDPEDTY

Row | Structure (SMILES) | inhibition (DNA ligase 1 [1]) [%] | logP [2] | Activity (DNA ligase 1 [3]) | pIC50 (DNA ligase 1 [4]) | inhibition (DNA ligase 1 [3]; concentration not given here) [%] | pKi (DNA ligase 1 [6]) | Activity (DNA) | growth inhibition [5] [%] | growth inhibition (HCT-116) [%]
1 | NS(=O)(=O)c1ccc(CCNC(=O)CCS(=O)(=O)c2ccc(Br)cc2)cc1 | 53.4 | 1.42 | Active | 5.10 | – | – | – | – | –
2 | Cc1oc(C(=O)O)cc1CSCc1cc(C(=O)O)c(C)o1 | 91 | 1.87 | Active | 6.22 | – | – | – | – | –
3 | O=C(O)CSc1cc(Cl)c2nonc2c1[N+](=O)[O-] | 60.6 | 2.15 | Active | 4.89 | – | – | – | 40 | –
4 | COc1ccc(-c2cnc3c(O)nc(O)nc3n2)cc1 | 52.5 | 1.78 | – | 4.60 | 39 | – | – | 70 | 40
5 | Cc1c(Br)cc(NCC(=O)N/N=C\c2cc([N+](=O)[O-])ccc2O)cc1Br | 78.3 | 4.91 | – | 5.10 | – | – | inactive | 70 | 70
6 | O=c1[nH]ncc(N/N=C\c2ccc(O)c([N+](=O)[O-])c2)c1Cl | 59.8 | 4.84 | – | 4.92 | – | – | inactive | 70 | 40

Further lines, with some results ahead:

Row | inhibition (DNA ligase 1 [1]) [%] | logP [2] | Activity (DNA ligase 1 [3]) | pIC50 (DNA ligase 1 [4]) | inhibition (DNA ligase 1 [3]; concentration not given here) [%] | pKi (DNA ligase 1 [6]) | Activity (DNA) | Structure (SMILES) | growth inhibition [5] [%] | growth inhibition (HCT-116) [%]
7 | 60.5 | 1.92 | Active | 5.00 | – | – | – | CSc1ccc(C(=O)O)s1 | – | –
8 | 59.3 | 0.24 | Active | 5.40 | – | 5.40 | – | O=C1Nc2c(C(=O)O)cccc2C1=O | – | –
9 | 50.7 | 3.04 | Active | 4.60 | – | – | – | O=C(c1ccc(O)cc1)c1ccccc1O | – | –
